From ChEMBL document CHEMBL4706516, “Development of dual inhibitors targeting pyruvate dehydrogenase kinases and human lactate dehydrogenase A: High-throughput virtual screening, synthesis and biological validation” (Eur J Med Chem, 2020)
Active and inactive are the calls of the source. The rule behind the calls is not given here.

Columns and labels:
A549 [1] = test: Antiproliferative activity against human A549 assessed as cell growth inhibition at 20 uM measured after 72 hrs by MTT assay; assay type: functional
In short: (§1)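 A549 cells grown in DMEM with 10% FBS and 1% penicillin/streptomycin, 5% CO2, humidified; exponential-phase cells used. Cells seeded at 2000/well, exposed to compound for 72 h, then MTT added and incubated 4 h before readout. Single-concentration screening at […]; EC50 values calculated from two independent experiments.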

Sus scrofa = organism: Sus scrofa; test: Inhibition of pig PDK assessed as catalytic activity at 10 uM by PDC assay
[2] = biological target: T1, L-lactate dehydrogenase A chain (Homo sapiens, UniProt P00338); test: Inhibition of LDHA (unknown origin) in presence of NADH and sodium pyruvate at 10 uM by enzymatic assay relative to parent compound
In short: (§2)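 LDHA at 5 nM final in buffer of 150 mM Tris-HCl pH 7.4 with EDTA and 0.01% Tween-20, compounds in 1% DMSO. Reaction started with substrate solution, final NADH 0.06 mM and sodium pyruvate 0.2 mM. After 10 min at room temperature, plates read at 340 nm. Screening done at a single concentration of 10.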

[3] = biological target: T1, L-lactate dehydrogenase A chain; test: Inhibition of LDHA (unknown origin) in presence of NADH and sodium pyruvate measured after 10 mins by enzymatic assay; in short: as §2
[4] = Inhibition of pig PDK assessed as catalytic activity measured after 30 mins by microplate reader based assay; set-up: species or system Sus scrofa
In short: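 Pig PDC preincubated 30 min at 37 °C in Mops pH 7.20 buffer with EDTA, KCl, MgCl2, acetyl-CoA, NADH, DTT and NaF. Kinase reaction started by adding ATP-containing buffer with or without compound; ATP-free wells serve as no-PDK controls. Reaction run 3 min at 37 °C, then stopped with ADP and pyruvate. Remaining PDC activity measured at 340 nm in Tris pH 7.8 with TPP, NAD+, pyruvate and CoA. IC50 is the mean of three independent experiments.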

A549 [5] = test: Anticancer activity against human A549 assessed as cell growth inhibition measured after 72 hrs by MTT assay; assay type: functional, cell-based; settings: A549, 72 h; in short: as §1
A549 [6] = test: Metabolic modulatory effect in human A549 cells assessed as decrease in lactate formation measured after 4 hrs by Flex analyzer; assay type: functional, cell-based; settings: dose 10-40 µM
In short: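 A549 cells, 2 × 10^5 per well, plated overnight, then treated at […] for 4 h at 37 °C. Medium collected and centrifuged 10 min at 10000 rpm to remove debris. Lactate in the medium measured on a Nova Bioprofile Flex analyzer.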

A549 [7] = test: Metabolic modulatory effect in human A549 cells assessed as increase in oxygen consumption rate at 10 to 40 uM measured after 4 hrs by seahorse XF24 extracellular flux analyzer assay; assay type: functional, cell-based; settings: dose 10-40 µM

IC50 [3] [µM] | IC50 [4] [µM] | SMILES | also measured
 |  | CC1(C)Cc2c(C#N)c(N3CCN(C(=O)C(=O)NCCO)CC3)nc(-c3ccccc3)c2CO1 | inhibition (A549 [1]): inactive; inhibition (Sus scrofa): 50%; inhibition [2]: Active
> 10 | > 10 | COc1cccc(C(=O)N2CCN(CCOc3c(C)occc3=O)CC2)c1 | 
> 10 | 6.3 | Cc1occc(=O)c1OCC(=O)N1CCN(c2ccccc2[N+](=O)[O-])CC1 | 
0.15 | 0.8 | Cc1occc(=O)c1OCCN1CCN(C(=O)c2ccc(F)cc2)CC1 | EC50 (A549 [5]): 13.2 µM; Activity (A549 [6]): Dose-dependent effect; Activity (A549 [7]): Active
> 10 | > 10 | Cc1occc(=O)c1OCCN1CCN(C(=O)C(Cl)Cl)CC1 | 
2.8 | > 10 | Cc1occc(=O)c1OCCN1CCN(C(=O)c2ccccc2)CC1 | 
 |  | COc1cccc(N2CCN(C(=O)COc3coc(C)cc3=O)CC2)c1 | inhibition (A549 [1]): inactive; inhibition (Sus scrofa): 50%; inhibition [2]: Active
 |  | O=C(CN1C(=O)c2ccccc2N2C(=O)c3ccccc3C12)NCCNc1ncccn1 (stereo unspecified) | inhibition at 20 µM (A549 [1]): 50%; inhibition (Sus scrofa): 50%; inhibition [2]: Active
 |  | Cc1nc(N2CCN(C(=O)C(=O)NCCO)CC2)c(C#N)c2c1CCCC2 | inhibition (A549 [1]): inactive; inhibition (Sus scrofa): 50%; inhibition [2]: Active
3.7 | 1.4 | Cc1occc(=O)c1OCC(=O)N1CCN(c2ccc(F)cc2)CC1 | 
 |  | CC(C)c1nc(N2CCN(C(=O)C(=O)NCCO)CC2)c(C#N)c2c1CCC2 | inhibition (A549 [1]): inactive; inhibition (Sus scrofa): 50%; inhibition [2]: Active
> 10 | > 10 | COc1cc(OC)cc(N2CCN(C(=O)COc3c(C)occc3=O)CC2)c1 | 
0.7 | 1.6 | Cc1occc(=O)c1OCCN1CCN(C(=O)c2ccco2)CC1 | EC50 (A549 [5]): 15.7 µM; Activity (A549 [6]): Dose-dependent effect; Activity (A549 [7]): Active
0.56 | > 10 | COc1ccc(N2CCN(C(=O)COc3c(C)occc3=O)CC2)cc1 | 
4.6 | > 10 | COc1cccc(N2CCN(C(=O)COc3c(C)occc3=O)CC2)c1 | 
 |  | CCOC(=O)C(=O)N1CCN(c2nc(C(C)C)c3c(c2C#N)CCC3)CC1 | inhibition (A549 [1]): inactive; inhibition (Sus scrofa): 50%; inhibition [2]: Active

IC50 [3] [µM] | IC50 [4] [µM] | SMILES | also measured
2.7 | 3.9 | Cc1occc(=O)c1OCCN1CCN(C(=O)c2ccc(Cl)cc2)CC1 | EC50 (A549 [5]): > 20 µM
4.7 | 5.1 | Cc1occc(=O)c1OCCN1CCN(C(=O)c2ccc(C(F)(F)F)cc2)CC1 | EC50 (A549 [5]): > 20 µM
> 10 | 1 | Cc1occc(=O)c1OCC(=O)N1CCN(c2cccc(F)c2)CC1 | 
3.4 | 5.9 | Cc1occc(=O)c1OCCN1CCN(C(=O)c2ccccc2F)CC1 | EC50 (A549 [5]): > 20 µM
> 10 | > 10 | Cc1occc(=O)c1OCC(=O)N1CCN(c2ccccn2)CC1 | 
> 10 | > 10 | Cc1ccccc1N1CCN(C(=O)COc2c(C)occc2=O)CC1 | 
6.9 | 0.8 | Cc1occc(=O)c1OCC(=O)N1CCN(c2ccc([N+](=O)[O-])cc2)CC1 | 
> 10 | 3 | Cc1occc(=O)c1OCCN1CCN(C(=O)c2ccccc2[N+](=O)[O-])CC1 | 
> 10 | > 10 | Cc1occc(=O)c1OCC(=O)N1CCN(c2ccccc2F)CC1 | 
> 10 | 1.8 | Cc1occc(=O)c1OCC(=O)N1CCN(c2ccccc2)CC1 | 
5.9 | 9.1 | Cc1occc(=O)c1OCC(=O)N1CCN(c2cccc(Cl)c2)CC1 | EC50 (A549 [5]): 18.5 µM; inhibition at 20 µM (A549 [1]): 51%; inhibition (Sus scrofa): 50%
> 10 | > 10 | Cc1occc(=O)c1OCC(=O)N1CCN(c2ncccn2)CC1 | 
7.7 | > 10 | Cc1cccc(C(=O)N2CCN(CCOc3c(C)occc3=O)CC2)c1 | 
 |  | CCOC(=O)C(=O)N1CCN(c2nc(C)c3c(c2C#N)CCCC3)CC1 | inhibition (A549 [1]): inactive; inhibition (Sus scrofa): 50%; inhibition [2]: Active
> 10 | 8.1 | Cc1cc(C)cc(N2CCN(C(=O)COc3c(C)occc3=O)CC2)c1 | 
 |  | CCOC(=O)C(=O)N1CCN(c2nc(-c3ccccc3)c3c(c2C#N)CC(C)(C)OC3)CC1 | inhibition (A549 [1]): inactive; inhibition (Sus scrofa): 50%; inhibition [2]: Active

SMILES | IC50 [3] [µM] | IC50 [4] [µM] | also measured
Cc1occc(=O)c1OCC(=O)N1CCN(C(c2ccccc2)c2ccccc2)CC1 | 7.3 | > 10 | 
